# From PMC6404985 (Cell chemical biology, 2018)
# “Also recorded” adds a separate entry of the source.
# Key:
# [1] = test system: BAF-mediated transcriptional repression (Bmi1-luciferase reporter cell line); experiment: Bmi1-luciferase reporter assay in mouse ESCs; format: cell-based; settings: for activity in the Bmi1 luciferase reporter assays (in words): follow up library
# Outline: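 Mouse ESC Bmi1-luciferase reporter line: 10,000 cells per 384-well in ESC medium, 24 h at 37 °C/5% CO2, then compound added by 100 nL pin transfer alongside a positive control. Each concentration in triplicate; DMSO tolerated to 0.5%. After 24 h treatment, equilibrated 10 min at room temperature, SteadyGlo added for 10 min, luminescence read. EC50 derived.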
# latent HIV-1 [2] = experiment: Ex vivo primary CD4+ T cell model of HIV-1 latency; format: cell-based; settings: 24 h treatment
# Outline: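 Healthy-donor CD4+ T cells (buffy coat, Ficoll, RosetteSep negative selection) were spin-infected 24 h after isolation with HXB2 Env-pseudotyped pNL4.3.Luc.R-E- (1200 g, 2 h). After 18 h, cells were washed and cultured with 5 µM saquinavir. Three days later, treated 24 h with 30 µM raltegravir present. Luciferase read-out normalized to total protein, expressed as fold over untreated; Bliss score for combinations.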
# ARID1A = experiment: Biotin pulldown from ESC lysates, ARID1A; format: binding, mouse; settings: 200 µM soluble compound, pulldown with CAM 2–56
# Outline: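 Beads incubated 2 h with cell lysates pre-incubated with DMSO or 200 µM soluble competitor. Beads washed once, boiled in SDS loading buffer, and bound proteins detected by immunoblot.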
# latent HIV-1 [3] = experiment: Second ex vivo model of HIV-1 latency; format: cell-based; settings: 24 h
# Outline: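 Healthy-donor CD4+ T cells were polarized for 3 days with 10 ng/ml TGF-β, 1 µg/ml α-IL-4 and αCD3/CD28 beads (1:1). Beads removed, then 4 days in 30 IU/ml rIL-2. Spin-infected 90 min at 1200 g, then kept in rIL-2 plus 5 µM saquinavir. Seven days post-infection, treated 24 h with increasing concentrations plus 30 µM raltegravir. Luciferase RLU normalized to total protein.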
# [4] = test system: human primary CD4+ T cells; experiment: T cell activation markers CD25 and CD69; format: cell-based; settings: 24 and 72 hours, two healthy donors
# latent HIV-1 [5] = experiment: Latency reversal in CD4+ T cells from aviremic HIV-1 infected patients; format: cell-based
# [6] = test system: BAF target genes p21 and c-MYC; experiment: Biomarker mRNA expression of BAF target genes in CD4+ T cells; format: cell-based, human
# Outline: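 Human CD4+ T cells, healthy donors: three donors isolated by Ficoll and RosetteSep negative selection, treated in duplicate with 3 µM test compound or DMSO for 16 h. HIV+ patient cells: frozen PBMCs rested overnight, CD4+ enriched twice, rested 6 h, 3 million cells treated with 10 µM compound or DMSO. TRIreagent RNA, random-primed cDNA; p21 and c-MYC mRNA vs control; Student's t test.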
# [7] = test system: nucleosome occupancy at the HIV-1 5'-LTR; experiment: FAIRE assay in J-Lat 11.1; format: cell-based; settings: J-Lat 11.1, overnight treatment
# wild type ESCs = experiment: Viability of wild type ESCs; format: cell-based, mouse; settings: up to 30 µM, 72 h
# Outline: (§1)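 2000 cells/well in 384-well plates, pre-incubated 24 h at 37 °C, 5% CO2. Compound added by pin transfer; mitoxantrone (10 µM final) as cytotoxic positive control. Incubated 72 h, equilibrated 15 min to room temperature. CellTiter-Glo diluted 1:1 with PBS (pH 7.4) added, luminescence read. Run at eight doses as a viability counter-screen.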
# HepG2 cells = experiment: Viability assay HepG2; format: cell-based, human; settings: 72 h
# Outline: as §1
# HEK293T cells = experiment: Viability assay HEK293T; format: cell-based, human; settings: 72 h
# Outline: as §1
# A549 cells = experiment: Viability assay A549; format: cell-based, human; settings: 72 h
# Outline: as §1
# [8] = test system: latent HIV-1 provirus in J-Lat cells; experiment: J-Lat T-cell line models of HIV-1 latency; format: cell-based; settings: 48 h; higher concentrations than in primary cells
# [9] = test system: BAF target genes (Bmi1, Ring1, Fgf4); settings: 30 µM, 18 h
# latent HIV-1 [10] = experiment: HIV latency reversal activity of the thiophene hit; format: cell-based
# [11] = CD4+ T cells of three patients, 10 µM
smiles,measurement,setting,value
CCC(CC)Nc1c(Nc2ccc3c(c2)C(=O)N(C)C[C@H](OC)[C@@H](C)CN(Cc2ccc(-c4ccccn4)cc2)[C@@H](C)CO3)c(=O)c1=O [BRD-K04244835],activity in the Bmi1 luciferase reporter assays (in words),[1],low/no activity
CO[C@H]1CN(C)C(=O)c2cc(NC(=O)NC(C)C)ccc2OC[C@H](C)N(Cc2ccccc2)C[C@@H]1C [BRD-K13648511],activity in the Bmi1 luciferase reporter assays (in words),[1],low/no activity
CO[C@H]1CN(C)C(=O)c2cc(NC(=O)NC(C)C)ccc2OC[C@H](C)N(Cc2ccc(-c3cccnc3)cc2)C[C@@H]1C [BRD-K17257309],activity in the Bmi1 luciferase reporter assays (in words),[1],moderate activity
CO[C@H]1CN(C)C(=O)c2cc(N)ccc2OC[C@H](C)N(Cc2ccc(-c3ccccn3)cc2)C[C@@H]1C [BRD-K25923209],activity in the Bmi1 luciferase reporter assays (in words),[1],high activity
same,transcription of latent HIV-1 in ex vivo infected primary CD4+ T cells,latent HIV-1 [2],triggered HIV transcription
same,ARID1A enrichment upon preincubation of lysates with soluble competitor,ARID1A,complete reduction
CO[C@H]1CN(C)C(=O)c2cc(NC(=O)OC(C)C)ccc2OC[C@H](C)N(Cc2ccc(-c3ccccn3)cc2)C[C@@H]1C [BRD-K80443127],activity in the Bmi1 luciferase reporter assays (in words),[1],high activity
same,transcription of latent HIV-1 in ex vivo infected primary CD4+ T cells,latent HIV-1 [2],slightly higher activity at low concentrations; also recorded: triggered HIV transcription
same,activation in second ex vivo model of HIV-1 latency,latent HIV-1 [3],activation was confirmed
same,effect on CD25 and CD69 expression (T cell activation),[4],no effect
same,potentiation of prostratin activity,latent HIV-1 [5]; all three patients,significant potentiation
same,cell associated HIV mRNA after ex vivo treatment alone,latent HIV-1 [5]; in one patient,significant increase
same,POL copies when co-treated with prostratin,"latent HIV-1 [5]; patient 2 and 3, 10 µM with 200 nM prostratin, 24 h",significant increase
same,cell associated HIV-1 POL after treatment alone,"latent HIV-1 [5]; patient 2 and 3, 10 µM, 24 h",did not result in a significant increase
same,differential expression of c-MYC and p21,"[6]; CD4+ T cells of healthy donors, 3 µM, 16 hours",consistent with BAF inhibition
same,C-MYC transcripts levels,[6]; [11],significant decrease
same,p21 transcripts levels,[6]; [11],significant decrease
same,chromatin accessibility at the Nuc-1 position of the 5' LTR,[7],increased chromatin accessibility
CO[C@H]1CN(C)C(=O)c2cc(NC(=O)NC(C)C)ccc2OC[C@H](C)N(Cc2ccc(-c3ccccn3)cc2)C[C@@H]1C [BRD-K98645985],activity in the Bmi1 luciferase reporter assays (in words),[1],high activity
same,EC50,"[1]; read-out: EC50 in the luciferase assay, 24 h compound treatment, re-evaluation of hit",~2.37 µM
same,toxicity to ESCs,wild type ESCs,no toxicity
same,toxicity to HepG2 cells,HepG2 cells,no toxicity
same,toxicity to HEK293T cells,HEK293T cells,no toxicity
same,toxicity to A549 cells,A549 cells,no toxicity
same,transcription of latent HIV-1 in ex vivo infected primary CD4+ T cells,latent HIV-1 [2],triggered HIV transcription
same,latency reversal in J-Lat cells,[8],concentration dependent latency reversal
same,fold decrease in Fgf4,[9],3.3 fold
same,fold increase in Bmi1,[9],5 fold
same,fold increase in Ring1,[9],2.6 fold
C=CCNc1nc(NCc2cccc(OC)c2)c2sc(-c3ccccc3)cc2n1 [MLS003122856],HIV latency reversal activity,latent HIV-1 [10],only moderate HIV latency reversal activity
